# Reference: ChEMBL document CHEMBL3352456, “Design, synthesis and biological activity of a novel Rutin analogue with improved lipid soluble properties” (Bioorg Med Chem, 2015)
# Calls of active or inactive are those of the source. The calls are words filed in the database; no cut-off is given here.
# Experiments:
# [1] = Octanol-water partition coefficient, log P of the compound at 5 mg/20 ml after 30 mins by spectrophotometric analysis; type: physicochemical
# Summary of the method: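 Octanol and water (pH 6), 20 mL each, stirred 30 min at 25 °C, then centrifuged 10 min at 4,000 rpm. Compound concentration in each phase measured spectrophotometrically at 360 nm. LogP = log of the octanol/water concentration ratio.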
# Epidermophyton floccosum [2] = experiment: Antifungal activity against Epidermophyton floccosum (Hartz) Langeron and Milochevitch CBS 358.93 assessed as growth inhibition at 20 ug/ml measured on day 7 by sabouraud dextrose agar diffusion method relative to control; type: functional
# Summary of the method: (§1)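 Dermatophyte strains kept on Sabouraud dextrose agar slants. Mycelium disks (10 mm) from a stationary-phase culture grown at 26 ± 1 °C on cellophane over SDA to log phase, then moved onto SDA containing compound added from DMSO stock at 45 °C (final DMSO 0.1%; DMSO-only controls). Colony diameter measured daily for 7 days. % inhibition = (dex − dex')/dex × 100. Three replicates per concentration; mean of three independent experiments.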
# Trichophyton rubrum [3] = experiment: Antifungal activity against Trichophyton rubrum (Castellani) Sabouraud IHME 4321 assessed as growth inhibition at 20 ug/ml measured on day 7 by sabouraud dextrose agar diffusion method relative to control; type: functional; details: (Castellani) Sabouraud IHME 4321, 168 h, read-out: GI; summary of the method: as §1
# Trichophyton tonsurans [4] = experiment: Antifungal activity against Trichophyton tonsurans Malmsten CBS 483.76 assessed as growth inhibition at 20 ug/ml measured on day 7 by sabouraud dextrose agar diffusion method relative to control; type: functional; details: Malmsten CBS 483.76, 168 h, read-out: GI; summary of the method: as §1
# Trichophyton violaceum [5] = experiment: Antifungal activity against Trichophyton violaceum Malmsten CBS 459.61 assessed as growth inhibition at 20 ug/ml measured on day 7 by sabouraud dextrose agar diffusion method relative to control; type: functional; details: Malmsten CBS 459.61, 168 h, read-out: GI; summary of the method: as §1
# [6] = tested on: Trichophyton mentagrophytes; experiment: Antifungal activity against Trichophyton mentagrophytes (Robin) Blanchard CBS 160.66 assessed as growth inhibition at 20 ug/ml measured on day 7 by sabouraud dextrose agar diffusion method relative to control; type: functional; details: (Robin) Blanchard CBS 160.66, 168 h, read-out: GI; summary of the method: as §1
# Nannizzia gypsea [7] = experiment: Antifungal activity against Microsporum gypseum (Bodin) Guiart and Grigorakis IHME 3999 assessed as growth inhibition at 20 ug/ml measured on day 7 by sabouraud dextrose agar diffusion method relative to control; type: functional; details: (Bodin) Guiart and Grigorakis IHME 3999, 168 h, read-out: GI; summary of the method: as §1
# Paraphyton cookei [8] = experiment: Antifungal activity against Nannizzia cajetani Ajello CBS 495.70 assessed as growth inhibition at 20 ug/ml measured on day 7 by sabouraud dextrose agar diffusion method relative to control; type: functional; details: Ajello CBS 495.70, 168 h, read-out: GI; summary of the method: as §1
# [9] = Antifungal activity against Microsporum canis Bodin CBS 4727 assessed as growth inhibition at 20 ug/ml measured on day 7 by sabouraud dextrose agar diffusion method relative to control; type: functional; summary of the method: as §1
# Nannizzia gypsea [10] = experiment: Antifungal activity against Nannizzia gypsea (Bodin) Guiart et Grigoraki CBS 286.63 assessed as growth inhibition at 20 ug/ml measured on day 7 by sabouraud dextrose agar diffusion method relative to control; type: functional; details: (Bodin) Guiart et Grigoraki CBS 286.63, 168 h, read-out: GI; summary of the method: as §1
# Epidermophyton floccosum [11] = experiment: Antifungal activity against Epidermophyton floccosum (Hartz) Langeron and Milochevitch CBS 358.93 assessed as growth inhibition at 100 ug/ml measured on day 7 by sabouraud dextrose agar diffusion method relative to control; type: functional; summary of the method: as §1
# Trichophyton rubrum [12] = experiment: Antifungal activity against Trichophyton rubrum (Castellani) Sabouraud IHME 4321 assessed as growth inhibition at 100 ug/ml measured on day 7 by sabouraud dextrose agar diffusion method relative to control; type: functional; details: (Castellani) Sabouraud IHME 4321, 168 h, read-out: GI; summary of the method: as §1
# Trichophyton tonsurans [13] = experiment: Antifungal activity against Trichophyton tonsurans Malmsten CBS 483.76 assessed as growth inhibition at 100 ug/ml measured on day 7 by sabouraud dextrose agar diffusion method relative to control; type: functional; details: Malmsten CBS 483.76, 168 h, read-out: GI; summary of the method: as §1
# Trichophyton violaceum [14] = experiment: Antifungal activity against Trichophyton violaceum Malmsten CBS 459.61 assessed as growth inhibition at 100 ug/ml measured on day 7 by sabouraud dextrose agar diffusion method relative to control; type: functional; details: Malmsten CBS 459.61, 168 h, read-out: GI; summary of the method: as §1
# [15] = tested on: Trichophyton mentagrophytes; experiment: Antifungal activity against Trichophyton mentagrophytes (Robin) Blanchard CBS 160.66 assessed as growth inhibition at 100 ug/ml measured on day 7 by sabouraud dextrose agar diffusion method relative to control; type: functional; details: (Robin) Blanchard CBS 160.66, 168 h, read-out: GI; summary of the method: as §1
# Nannizzia gypsea [16] = experiment: Antifungal activity against Microsporum gypseum (Bodin) Guiart and Grigorakis IHME 3999 assessed as growth inhibition at 100 ug/ml measured on day 7 by sabouraud dextrose agar diffusion method relative to control; type: functional; details: (Bodin) Guiart and Grigorakis IHME 3999, 168 h, read-out: GI; summary of the method: as §1
# Paraphyton cookei [17] = experiment: Antifungal activity against Nannizzia cajetani Ajello CBS 495.70 assessed as growth inhibition at 100 ug/ml measured on day 7 by sabouraud dextrose agar diffusion method relative to control; type: functional; details: Ajello CBS 495.70, 168 h, read-out: GI; summary of the method: as §1
# [18] = Antifungal activity against Microsporum canis Bodin CBS 4727 assessed as growth inhibition at 100 ug/ml measured on day 7 by sabouraud dextrose agar diffusion method relative to control; type: functional; summary of the method: as §1
# Nannizzia gypsea [19] = experiment: Antifungal activity against Nannizzia gypsea (Bodin) Guiart et Grigoraki CBS 286.63 assessed as growth inhibition at 100 ug/ml measured on day 7 by sabouraud dextrose agar diffusion method relative to control; type: functional; details: (Bodin) Guiart et Grigoraki CBS 286.63, 168 h, read-out: GI; summary of the method: as §1
# [20] = molecular target: Nuclear factor NF-kappa-B complex (Homo sapiens) (UniProt Q00653+P19838+Q04206); experiment: Inhibition of NF-kappaB (unknown origin)/32P-labeled oligonucleotide interaction at 0.1 to 10 mM after 20 mins by electrophoretic mobility shift assay; type: protein-complex assay
# Nuclear factor NF-kappa-B complex (Homo sapiens), sequence (P19838 whole entry, looked up): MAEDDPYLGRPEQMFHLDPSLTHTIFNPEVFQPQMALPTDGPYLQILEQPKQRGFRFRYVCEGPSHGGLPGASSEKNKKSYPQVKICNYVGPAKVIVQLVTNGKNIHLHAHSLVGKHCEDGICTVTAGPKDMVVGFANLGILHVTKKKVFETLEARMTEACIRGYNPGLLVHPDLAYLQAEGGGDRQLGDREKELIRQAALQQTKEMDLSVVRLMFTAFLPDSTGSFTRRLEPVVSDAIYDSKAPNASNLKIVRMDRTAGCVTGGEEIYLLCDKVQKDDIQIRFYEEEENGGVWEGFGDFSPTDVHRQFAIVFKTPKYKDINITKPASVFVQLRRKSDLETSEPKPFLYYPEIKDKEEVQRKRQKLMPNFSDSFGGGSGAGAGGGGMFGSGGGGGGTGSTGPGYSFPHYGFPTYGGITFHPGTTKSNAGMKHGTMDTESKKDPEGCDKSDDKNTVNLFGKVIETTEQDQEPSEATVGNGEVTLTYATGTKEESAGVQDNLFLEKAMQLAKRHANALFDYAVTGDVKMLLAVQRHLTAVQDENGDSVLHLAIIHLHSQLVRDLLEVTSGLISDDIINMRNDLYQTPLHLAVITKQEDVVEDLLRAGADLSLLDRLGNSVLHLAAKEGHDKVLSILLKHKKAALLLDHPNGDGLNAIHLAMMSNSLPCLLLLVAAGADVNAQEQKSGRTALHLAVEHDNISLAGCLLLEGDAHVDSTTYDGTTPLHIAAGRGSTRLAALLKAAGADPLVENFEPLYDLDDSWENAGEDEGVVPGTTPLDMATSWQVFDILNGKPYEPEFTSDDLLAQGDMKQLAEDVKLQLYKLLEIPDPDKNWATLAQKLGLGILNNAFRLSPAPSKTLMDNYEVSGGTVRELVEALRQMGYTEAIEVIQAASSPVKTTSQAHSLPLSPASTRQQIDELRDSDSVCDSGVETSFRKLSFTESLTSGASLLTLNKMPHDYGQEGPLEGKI
# Nuclear factor NF-kappa-B complex (Homo sapiens), sequence (Q00653 whole entry, looked up): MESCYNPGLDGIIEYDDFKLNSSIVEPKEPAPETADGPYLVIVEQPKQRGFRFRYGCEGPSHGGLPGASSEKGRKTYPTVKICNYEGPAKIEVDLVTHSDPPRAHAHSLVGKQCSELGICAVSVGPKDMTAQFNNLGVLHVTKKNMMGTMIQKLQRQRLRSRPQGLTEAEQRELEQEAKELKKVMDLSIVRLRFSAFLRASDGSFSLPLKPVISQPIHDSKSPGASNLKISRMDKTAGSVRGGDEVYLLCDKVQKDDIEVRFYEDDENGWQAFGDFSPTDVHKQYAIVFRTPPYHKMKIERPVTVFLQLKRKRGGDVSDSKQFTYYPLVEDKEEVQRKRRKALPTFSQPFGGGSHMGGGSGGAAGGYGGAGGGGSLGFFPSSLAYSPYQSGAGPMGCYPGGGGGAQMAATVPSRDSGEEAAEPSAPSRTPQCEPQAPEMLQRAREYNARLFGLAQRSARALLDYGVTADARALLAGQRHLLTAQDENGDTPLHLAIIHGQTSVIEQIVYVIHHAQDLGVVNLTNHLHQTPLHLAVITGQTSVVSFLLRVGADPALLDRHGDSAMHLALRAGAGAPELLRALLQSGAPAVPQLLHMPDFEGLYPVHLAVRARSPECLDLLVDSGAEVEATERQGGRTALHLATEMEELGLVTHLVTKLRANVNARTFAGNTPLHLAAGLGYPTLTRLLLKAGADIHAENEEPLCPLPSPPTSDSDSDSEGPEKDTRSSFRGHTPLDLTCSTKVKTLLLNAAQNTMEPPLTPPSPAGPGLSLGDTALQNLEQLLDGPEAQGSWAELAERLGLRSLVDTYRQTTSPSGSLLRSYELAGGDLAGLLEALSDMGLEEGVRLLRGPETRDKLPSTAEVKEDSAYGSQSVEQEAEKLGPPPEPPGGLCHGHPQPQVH
# Nuclear factor NF-kappa-B complex (Homo sapiens), sequence (Q04206 whole entry, looked up): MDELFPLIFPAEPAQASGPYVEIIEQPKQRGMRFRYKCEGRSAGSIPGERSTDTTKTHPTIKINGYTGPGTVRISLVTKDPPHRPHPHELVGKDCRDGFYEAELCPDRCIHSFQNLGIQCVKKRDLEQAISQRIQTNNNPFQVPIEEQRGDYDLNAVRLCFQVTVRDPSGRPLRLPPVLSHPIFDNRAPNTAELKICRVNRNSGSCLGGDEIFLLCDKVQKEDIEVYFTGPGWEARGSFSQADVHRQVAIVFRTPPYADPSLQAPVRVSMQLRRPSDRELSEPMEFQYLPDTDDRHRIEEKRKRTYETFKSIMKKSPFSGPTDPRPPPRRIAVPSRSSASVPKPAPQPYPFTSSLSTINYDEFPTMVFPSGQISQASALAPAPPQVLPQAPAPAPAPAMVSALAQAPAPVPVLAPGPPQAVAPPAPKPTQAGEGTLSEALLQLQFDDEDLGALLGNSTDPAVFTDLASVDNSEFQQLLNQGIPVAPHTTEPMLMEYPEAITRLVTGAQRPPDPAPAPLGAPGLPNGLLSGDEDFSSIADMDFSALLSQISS
# Summary of the method: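 Probe was a double-stranded 32P-labelled oligonucleotide (0.25 ng) in buffer of 10% glycerol, 0.05% NP-40, 10 mM Tris-HCl pH 7.5, 50 mM NaCl, 0.5 mM DTT and 10 mM MgCl2. Compound and probe were bound for 20 min at room temperature, then recombinant NF-kappaB p50 was added for a further 20 min. Samples were run on 6% polyacrylamide in 0.25× TBE at 200 V.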
# K562 [21] = experiment: Induction of apoptosis in human K562 cells assessed as live cells at 5 uM after 3 days by Annexin-V staining-based assay (reference value: 87.33%); type: functional
# K562 [22] = experiment: Induction of apoptosis in human K562 cells assessed as live cells at 10 uM after 3 days by Annexin-V staining-based assay (reference value: 87.33%); type: functional
# K562 [23] = experiment: Induction of apoptosis in human K562 cells assessed as early apoptotic cells at 5 uM after 3 days by Annexin-V staining-based assay (reference value: 5.41%); type: functional
# K562 [24] = experiment: Induction of apoptosis in human K562 cells assessed as early apoptotic cells at 10 uM after 3 days by Annexin-V staining-based assay (reference value: 5.41%); type: functional
# K562 [25] = experiment: Induction of apoptosis in human K562 cells assessed as late apoptotic cells at 5 uM after 3 days by Annexin-V staining-based assay (reference value: 5.96%); type: functional
# K562 [26] = experiment: Induction of apoptosis in human K562 cells assessed as late apoptotic cells at 10 uM after 3 days by Annexin-V staining-based assay (reference value: 5.96%); type: functional
# K562 [27] = experiment: Induction of apoptosis in human K562 cells assessed as dead cells at 5 uM after 3 days by Annexin-V staining-based assay (reference value: 1.29%); type: functional
# K562 [28] = experiment: Induction of apoptosis in human K562 cells assessed as dead cells at 10 uM after 3 days by Annexin-V staining-based assay (reference value: 1.29%); type: functional
# K562 [29] = experiment: Induction of apoptosis in human K562 cells assessed as apoptotic cells at 5 uM after 3 days by Annexin-V staining-based assay (reference value: 11.37%); type: functional
# K562 [30] = experiment: Induction of apoptosis in human K562 cells assessed as apoptotic cells at 10 uM after 3 days by Annexin-V staining-based assay (reference value: 11.37%); type: functional
# [31] = Antioxidant activity assessed as superoxide anion radical scavenging by photochemiluminescence method relative to trolox; type: physicochemical
# Summary of the method: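 Superoxide was generated photochemically from luminol under UV light (351 nm). Lag time (water-soluble, ACW) or integrated light emission over 180 s (lipid-soluble, ACL) was compared with a Trolox standard curve. Samples were centrifuged 5 min at 16000 g and diluted 1:40 in water (ACW) or methanol (ACL). Triplicate determinations.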
# [32] = Antioxidant activity assessed as inhibition of AAPH-induced peroxyl radical generation by oxygen radical absorbance capacity assay relative to trolox; type: physicochemical
# Summary of the method: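 Run at 37 °C and pH 7.4 with fluorescein (85 nM) as the probe and AAPH as the peroxyl radical source. Compounds were dissolved fresh in PBS. Fluorescence read at ex 485/em 538 nm every 5 min for up to 30 min after AAPH addition. Net area under the decay curve (blank minus sample) was calibrated against Trolox at 10–50 μM and given as Trolox equivalents.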
# [33] = Antioxidant activity assessed as superoxide anion radical scavenging by photochemiluminescence method relative to trolox using formulation containing O/W; type: physicochemical
# K562 [34] = experiment: Antiproliferative activity against human K562 cells assessed as cell number after 3 days by Coulter counter; details: K562, 72 h
structure (smiles),measurement,setting,value
CCC(=O)O[C@@H]1[C@@H](OC(=O)CC)[C@H](C)O[C@@H](OC[C@H]2O[C@@H](Oc3c(-c4ccc(O)c(O)c4)oc4cc(O)cc(O)c4c3=O)[C@H](OC(=O)CC)[C@@H](OC(=O)CC)[C@@H]2OC(=O)CC)[C@@H]1OC(=O)CC,logP at 0.5 h,[1],1.09
same,growth inhibition (GI),Epidermophyton floccosum [2],inactive
same,inhibition of growth at 20 µg/mL,Trichophyton rubrum [3],3.5%
same,inhibition of growth at 20 µg/mL,Trichophyton tonsurans [4],5.4%
same,inhibition of growth at 20 µg/mL,Trichophyton violaceum [5],10.7%
same,inhibition of growth at 20 µg/mL,[6],0%
same,inhibition of growth at 20 µg/mL,Nannizzia gypsea [7],5.4%
same,inhibition of growth at 20 µg/mL,Paraphyton cookei [8],0.6%
same,growth inhibition (GI),[9],inactive
same,inhibition of growth at 20 µg/mL,Nannizzia gypsea [10],1.9%
same,growth inhibition (GI),Epidermophyton floccosum [11],inactive
same,inhibition of growth at 100 µg/mL,Trichophyton rubrum [12],4.3%
same,inhibition of growth at 100 µg/mL,Trichophyton tonsurans [13],17.8%
same,inhibition of growth at 100 µg/mL,Trichophyton violaceum [14],15.8%
same,inhibition of growth at 100 µg/mL,[15],5.7%
same,inhibition of growth at 100 µg/mL,Nannizzia gypsea [16],9.9%
same,inhibition of growth at 100 µg/mL,Paraphyton cookei [17],3.5%
same,growth inhibition (GI),[18],0%
same,inhibition of growth at 100 µg/mL,Nannizzia gypsea [19],7.9%
same,inhibition,[20],Active
same,Activity,K562 [21],79.75%
same,Activity,K562 [22],71.2%
same,Activity,K562 [23],12.35%
same,Activity,K562 [24],11.64%
same,Activity,K562 [25],5.35%
same,Activity,K562 [26],15.82%
same,Activity,K562 [27],2.55%
same,Activity,K562 [28],1.34%
same,Activity,K562 [29],17.7%
same,Activity,K562 [30],27.46%
same,Activity,[31],1232.67 µmol/g
same,Activity,[32],728.61 µmol/g
same,Activity,[33],3.81 µmol/g
same,IC50,K562 [34],7.17 µM
